Laboratory results as given in ChEMBL document CHEMBL1132623, “Structure-based design, synthesis, and biological evaluation of irreversible human rhinovirus 3C protease inhibitors. 4. Incorporation of P1 lactam moieties as L-glutamine replacements” (J Med Chem, 1999).

Assays:
[1] = The 50% cytotoxic concentration was calculated as the concentration of the drug that decreased the percentage of formazan produced in drug-treated,uninfected cells to 50% of that produced in drug free uninfected cells on serotype 14.; format: functional
[2] = molecular target: T1, Human rhinovirus A protease (Human rhinovirus sp.) (UniProt Q4U254); assay: Irreversible inhibition of human rhinovirus 3C protease
T1 sequence (whole entry): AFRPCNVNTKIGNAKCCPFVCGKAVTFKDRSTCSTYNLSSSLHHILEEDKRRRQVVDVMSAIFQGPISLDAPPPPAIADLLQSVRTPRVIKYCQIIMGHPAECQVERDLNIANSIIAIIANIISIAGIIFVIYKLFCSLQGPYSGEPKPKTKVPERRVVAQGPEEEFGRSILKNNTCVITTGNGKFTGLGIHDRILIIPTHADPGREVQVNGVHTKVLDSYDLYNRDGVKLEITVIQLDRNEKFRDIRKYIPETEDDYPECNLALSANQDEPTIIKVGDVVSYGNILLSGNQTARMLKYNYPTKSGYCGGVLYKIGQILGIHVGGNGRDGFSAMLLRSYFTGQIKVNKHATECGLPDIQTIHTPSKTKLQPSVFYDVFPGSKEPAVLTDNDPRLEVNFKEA

[3] = molecular target: T2, Calpain-1 catalytic subunit (Homo sapiens) (UniProt P07384); assay: % activity against calpain 1 remaining after 10-15 min at 10 uM; conditions: Sus scrofa
T2 sequence (whole entry): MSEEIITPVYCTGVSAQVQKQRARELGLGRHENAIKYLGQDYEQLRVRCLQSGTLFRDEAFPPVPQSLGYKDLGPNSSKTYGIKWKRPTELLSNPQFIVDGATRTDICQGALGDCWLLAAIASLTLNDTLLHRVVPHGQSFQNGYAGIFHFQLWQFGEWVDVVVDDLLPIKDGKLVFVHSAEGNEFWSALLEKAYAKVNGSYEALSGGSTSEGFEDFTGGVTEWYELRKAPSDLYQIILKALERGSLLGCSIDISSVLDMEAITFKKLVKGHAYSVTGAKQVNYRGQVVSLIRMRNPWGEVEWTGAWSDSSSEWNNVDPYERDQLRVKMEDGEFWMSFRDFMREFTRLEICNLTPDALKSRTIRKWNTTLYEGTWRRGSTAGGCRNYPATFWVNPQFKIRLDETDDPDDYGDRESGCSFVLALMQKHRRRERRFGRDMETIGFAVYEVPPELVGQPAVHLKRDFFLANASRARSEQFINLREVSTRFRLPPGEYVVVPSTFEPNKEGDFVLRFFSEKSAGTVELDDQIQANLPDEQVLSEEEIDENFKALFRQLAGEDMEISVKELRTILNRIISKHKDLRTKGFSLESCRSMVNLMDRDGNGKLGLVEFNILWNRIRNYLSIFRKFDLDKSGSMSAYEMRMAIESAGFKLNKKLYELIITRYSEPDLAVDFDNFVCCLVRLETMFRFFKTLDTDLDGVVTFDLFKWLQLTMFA
How it was run: (§1)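 Purified proteases: human liver cathepsin B, porcine erythrocyte calpain I, human neutrophil elastase, bovine chymotrypsin, human thrombin and bovine trypsin. Each enzyme was incubated with inhibitor for 10-15 min, at 10 µM or at 2 µM where specified. Residual enzyme activity is reported as % remaining.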

[4] = molecular target: Cathepsin B (Homo sapiens) (UniProt P07858); assay: Inhibition of cathepsin B by the compound was measured as % activity of thrombin remaining after 10-15 min at 10 uM; how it was run: as §1
[5] = molecular target: Chymotrypsinogen A (Bos taurus) (UniProt P00766); assay: Inhibition of Chymotrypsinogen by the compound was measured as % activity of thrombin remaining after 10-15 min at 10 uM; how it was run: as §1
[6] = molecular target: T3, Neutrophil elastase (Homo sapiens) (UniProt P08246); assay: % activity against elastase remaining after 10-15 min at 10 uM; how it was run: as §1
T3 sequence (whole entry): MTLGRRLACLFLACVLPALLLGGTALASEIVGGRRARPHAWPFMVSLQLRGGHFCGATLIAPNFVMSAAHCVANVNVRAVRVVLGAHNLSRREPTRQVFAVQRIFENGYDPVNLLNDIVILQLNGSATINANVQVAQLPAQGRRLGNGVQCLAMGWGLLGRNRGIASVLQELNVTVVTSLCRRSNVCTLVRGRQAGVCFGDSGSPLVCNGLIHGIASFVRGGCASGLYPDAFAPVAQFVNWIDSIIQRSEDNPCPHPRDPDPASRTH

[7] = molecular target: T1, Human rhinovirus A protease (Human rhinovirus sp.); assay: The EC90 was calculated as the concentration of drug that increased the percentage of formazan production in drug treated, virus infected cells to 50% of that produced by drug free uninfected cells on human rhinovirus 1A.; format: functional
[8] = molecular target: T1, Human rhinovirus A protease (Human rhinovirus sp.); assay: The EC90 was calculated as the concentration of drug that increased the percentage of formazan production in drug treated, virus infected cells to 50% of that produced by drug free uninfected cells on human rhinovirus 2.; format: functional
[9] = molecular target: T1, Human rhinovirus A protease (Human rhinovirus sp.); assay: The EC90 was calculated as the concentration of drug that increased the percentage of formazan production in drug treated, virus infected cells to 50% of that produced by drug free uninfected cells on human rhinovirus-10.; format: functional
[10] = molecular target: T1, Human rhinovirus A protease (Human rhinovirus sp.); assay: The EC90 was calculated as the concentration of drug that increased the percentage of formazan production in drug treated, virus infected cells to 50% of that produced by drug free uninfected cells on human rhinovirus-14.; format: functional
[11] = molecular target: Prothrombin (Homo sapiens) (UniProt P00734); assay: Inhibition of thrombin by the compound was measured as % activity of thrombin remaining after 10-15 min at 10 uM; how it was run: as §1
[12] = molecular target: T4, Serine protease 1 (Bos taurus) (UniProt P00760); assay: Inhibition of trypsin by the compound was measured as % activity of thrombin remaining after 10-15 min at 10 uM; how it was run: as §1
T4 sequence (whole entry): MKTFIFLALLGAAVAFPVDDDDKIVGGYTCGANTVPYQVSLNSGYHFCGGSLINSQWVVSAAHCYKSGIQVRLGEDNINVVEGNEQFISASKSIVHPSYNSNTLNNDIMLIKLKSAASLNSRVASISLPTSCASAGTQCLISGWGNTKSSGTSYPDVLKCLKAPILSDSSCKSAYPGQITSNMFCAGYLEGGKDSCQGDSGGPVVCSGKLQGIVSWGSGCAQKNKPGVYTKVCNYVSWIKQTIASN

[13] = molecular target: T2, Calpain-1 catalytic subunit (Homo sapiens); assay: % activity against calpain 1 remaining after 10-15 min at 2 uM; conditions: Sus scrofa; how it was run: as §1
[14] = molecular target: Cathepsin B (Homo sapiens) (UniProt P07858); assay: Inhibition of cathepsin B by the compound was measured as % activity of thrombin remaining after 10-15 min at 2 uM; how it was run: as §1
[15] = molecular target: Chymotrypsinogen A (Bos taurus) (UniProt P00766); assay: Inhibition of Chymotrypsinogen by the compound was measured as % activity of thrombin remaining after 10-15 min at 2 uM; how it was run: as §1
[16] = molecular target: T3, Neutrophil elastase (Homo sapiens); assay: % activity against elastase remaining after 10-15 min at 2 uM; how it was run: as §1
[17] = molecular target: Prothrombin (Homo sapiens) (UniProt P00734); assay: Inhibition of thrombin by the compound was measured as % activity of thrombin remaining after 10-15 min at 2 uM; how it was run: as §1
[18] = molecular target: T4, Serine protease 1 (Bos taurus); assay: Inhibition of trypsin by the compound was measured as % activity of thrombin remaining after 10-15 min at 2 uM; how it was run: as §1
[19] = Increased percentage of formazan production in drug treated virus infected cells to equal 50% control drug free uninfected cells on serotype 14
chymotrypsin = assay: half life towards biological agent (chymotrypsin); format: ADME
How it was run: (§2)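 Compound at 25 µM in 100 mM potassium phosphate pH 7.4 was preincubated 5 min at 37 °C. Reaction was started with chymotrypsin (5 units/mL) or porcine intestinal peptidase (0.1 units/mL). Aliquots taken at 0 and 60 min were quenched in CH3CN and centrifuged. Parent was quantified by reverse-phase C8 HPLC with UV at 220 nm. 1-Naphthyl butyrate hydrolysis was the peptidase esterase control.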

[20] = half life towards biological agent (dithiothreitol 5 mM); format: ADME; conditions: dithiothreitol solution
[21] = half life towards biological agent (dog plasma); format: ADME, organism-based, Canis lupus familiaris
How it was run: (§3)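 Human plasma (CPDA) or heparinized animal plasma, with rat plasma diluted 1:1 in 100 mM phosphate pH 7.4, and buffer controls, n = 3. Compound was added to 25 µM final at 37 °C and sampled periodically over 1 h. Samples were quenched in CH3CN, centrifuged, dried, reconstituted and analysed by reverse-phase HPLC. 1-Naphthyl butyrate was the esterase control.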

[22] = half life towards biological agent (human plasma); format: ADME, organism-based; how it was run: as §3
peptidase = assay: half life towards biological agent (peptidase); format: ADME; how it was run: as §2
[23] = half life towards biological agent (rat plasma); format: ADME, cell-free; how it was run: as §3
[24] = molecular target: T1, Human rhinovirus A protease (Human rhinovirus sp.); assay: The kobs/[I] value for the irreversible inhibitors was obtained by reaction initiated by addition of 50 nM 3CP,containing 1 uM substrate and varying inhibitor concentrations on serotype 2.

Compound: CCOC(=O)/C=C/[C@H](CCC(=O)NC)NC(=O)[C@H](Cc1ccccc1)NC(=O)[C@H](CC(C)C)NC(=O)OCc1ccccc1
- CC50 [1]: > 100000 nM

Compound: CCOC(=O)/C=C/[C@H](C[C@@H]1CCCNC1=O)NC(=O)[C@H](Cc1ccccc1)NC(=O)[C@H](CC(C)C)NC(=O)OCc1ccccc1
- K obs / 1 [2]: 239000 M⁻¹ s⁻¹
- CC50 [1]: > 100000 nM

Compound: CCOC(=O)/C=C/[C@H](C[C@@H]1CCCNC1=O)NC(=O)[C@@H](CC(=O)[C@@H](NC(=O)c1cc(C)on1)C(C)C)Cc1ccc(F)cc1
- K obs / 1 [2]: 500000 M⁻¹ s⁻¹
- CC50 [1]: > 100000 nM

Compound: CCOC(=O)/C=C/[C@H](C[C@@H]1CCNC1=O)NC(=O)[C@H](Cc1ccc(F)cc1)NC(=O)[C@@H](NC(=O)c1cc(C)on1)C(C)C
- Activity [3]: 100%
- Activity [4]: 96%
- Activity [5]: 101%
- Activity [6]: 100%
- EC90 [7]: 140 nM
- K obs / 1 [2]: 1.5e+06 M⁻¹ s⁻¹
- EC90 [8]: 50 nM
- EC90 [9]: 140 nM
- EC90 [10]: 40 nM
- Activity [11]: 103%
- Activity [12]: 100%
- CC50 [1]: > 100000 nM

Compound: CCOC(=O)/C=C/[C@H](CCC(=O)N(C)C)NC(=O)[C@H](Cc1ccccc1)NC(=O)[C@H](CC(C)C)NC(=O)OCc1ccccc1
- CC50 [1]: > 100000 nM

Compound: CCOC(=O)/C=C/[C@H](CN1CCNC1=O)NC(=O)[C@H](Cc1ccccc1)NC(=O)[C@H](CC(C)C)NC(=O)OCc1ccccc1
- K obs / 1 [2]: 10900 M⁻¹ s⁻¹
- CC50 [1]: > 100000 nM

Compound: CCOC(=O)/C=C/[C@H](CCC(N)=O)NC(=O)[C@@H](CC(=O)[C@@H](NC(=O)c1cc(C)on1)C(C)C)Cc1ccc(F)cc1
- EC90 [7]: 630 nM
- EC90 [8]: 280 nM

Compound: CCOC(=O)/C=C/[C@H](CCC(N)=O)NC(=O)[C@H](Cc1ccccc1)NC(=O)[C@H](CC(C)C)NC(=O)OCc1ccccc1
- Activity [13]: 100%
- Activity [14]: 39%
- Activity [15]: 96%
- Activity [16]: 92%
- Activity [17]: 101%
- Activity [18]: 98%
- CC50 [1]: > 320000 nM
- EC50 [19]: 540 nM

Compound: CCOC(=O)/C=C/[C@H](C[C@H]1CCNC1=O)NC(=O)[C@H](Cc1ccccc1)NC(=O)[C@H](CC(C)C)NC(=O)OCc1ccccc1
- K obs / 1 [2]: 18000 M⁻¹ s⁻¹
- CC50 [1]: > 100000 nM

Compound: CCOC(=O)/C=C/[C@H](C[C@@H]1CCNC1=O)NC(=O)[C@H](Cc1ccccc1)NC(=O)[C@@H](NC(=O)OCc1ccccc1)C(C)C
- K obs / 1 [2]: 500000 M⁻¹ s⁻¹
- CC50 [1]: > 100000 nM

Compound: CCOC(=O)/C=C/[C@H](C[C@@H]1CCNC1=O)NC(=O)[C@@H](CC(=O)[C@@H](NC(=O)c1cc(C)on1)C(C)C)Cc1ccc(F)cc1
- half-life (chymotrypsin): > 1 h
- half-life [20]: > 0.5 h
- half-life [21]: > 1 h
- half-life [22]: > 1 h
- half-life (peptidase): > 1 h
- Activity [3]: 100%
- Activity [4]: 98%
- Activity [5]: 100%
- Activity [6]: 99%
- EC90 [7]: 41 nM
- K obs / 1 [2]: 1.09e+06 M⁻¹ s⁻¹
- EC90 [8]: 30 nM
- EC90 [9]: 100 nM
- EC90 [10]: 20 nM
- Activity [11]: 100%
- Activity [12]: 100%
- CC50 [1]: > 100000 nM
- half-life [23]: < 2 min

Compound: CCOC(=O)/C=C/[C@H](C[C@@H]1CCCNC1=O)NC(=O)[C@H](Cc1ccc(F)cc1)NC(=O)[C@@H](NC(=O)c1cc(C)on1)C(C)C
- K obs / 1 [2]: 900000 M⁻¹ s⁻¹
- CC50 [1]: > 100000 nM

Compound: CCOC(=O)/C=C/[C@H](C[C@@H]1CCNC1=O)NC(=O)[C@H](Cc1ccccc1)NC(=O)[C@H](CC(C)C)NC(=O)OCc1ccccc1
- K obs / 1 [2]: 257000 M⁻¹ s⁻¹
- K obs / 1 [24]: 31000 M⁻¹ s⁻¹
- CC50 [1]: > 100000 nM

Compound: CCOC(=O)/C=C/[C@H](C[C@@H]1CCNC1=O)NC(=O)[C@H](Cc1ccc(F)cc1)NC(=O)[C@@H](NC(=O)c1cc(C)on1)C(C)(C)C
- Activity [3]: 100%
- Activity [4]: 81%
- Activity [5]: 97%
- Activity [6]: 96%
- K obs / 1 [2]: 980000 M⁻¹ s⁻¹
- Activity [11]: 101%
- Activity [12]: 95%
- CC50 [1]: > 100000 nM
